CHOP inhibitor = inhibitors of CHOP induction in ER stress response. inhibition, % at 10 µM. 220,000 compounds, 3.8% hits. AID 2732. CHO-K1 CHOP-promoter luciferase, tunicamycin-induced, 15-18 h;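 active means compounds that reduced the stress-induced luciferase reporter signal by more than about 70% of percent inhibition, limit read from the data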
Bfl-1 A1 inh = inhibitors of the anti-apoptotic protein A1, read as caspase activation; MEF A1-2A-BIM cells, Caspase-Glo 3/7 luminescence, 3 h; percent of clofoctol response, vehicle zero; caspase activation, % (no concentration beside the values); 330,000 compounds, 0.066% hits; AID 2462;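 active means over half of replicate activation scores above 10%, or exactly half above 10 with the replicate mean above 10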
UPR CHOP act = activators of apoptotic arm of unfolded protein response (CHOP); CHO-CHOP luciferase reporter, UPR activation, luminescence; percent of tunicamycin response over DMSO baseline; activation, % at 10 µM; 330,000 compounds, 0.34% hits; AID 449763;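 active means at 10 µM dose, activation of 40% or more, normalized to positive control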
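System: CHO-CHOP luciferase reporter cell line | Buffer or medium: F12 medium containing 10% fetal bovine serum | Doses: One dose, 10 µM in 0.5% DMSO | Times: 6 h compound exposure at 37 °C after overnight seeding | Signal: Luciferase luminescence | Read-out: % activation vs tunicamycin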
XBP1 UPR activ = adaptive UPR (XBP1) activation | CHO-XBP1 luciferase reporter, IRE1-XBP1 UPR activation, luminescence; percent of tunicamycin response, DMSO as zero | activation, % at 20 µM | 330,000 compounds, 0.33% hits | AID 463104;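 active means versus positive control, 20 µM dose yields 30% or more activation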
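Material: CHO-XBP1 cells stably carrying IRE1-XBP1-driven luciferase reporter | Medium: F12 with 10% serum | Compound dosing: 20 µM single concentration, DMSO 1% | Incubation: Overnight seeding at 37 °C, 6 h compound treatment at 37 °C | Detection: Steady-Glo luminescence read | Read-out basis: % activation of reporter signal versus tunicamycin and DMSO controls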
A number is an active result; n = inactive; u = inconclusive; x = not tested or not shown. The entries come from a sample that favours hits as a whole.

SMILES	CHOP inhibitor	Bfl-1 A1 inh	UPR CHOP act	XBP1 UPR activ
Oc1ccc(-c2csc(Nc3ncccn3)n2)cc1O	n	x	x	x
Clc1ccc(CN2C3=NCCN3c3ccccc32)cc1	71	n	n	n
CCC(=O)Nc1nnc(Sc2ccc(N(C)C)cc2)s1	n	n	n	n
O=C(O)c1ccc(N2C(=O)c3[nH]nc(-c4ccccc4)c3C2c2ccccc2)cc1 (stereo not drawn)	n	n	n	n
Cc1ccc(NC(=O)Cn2c(O)c(N=NC(N)=S)c3ccccc32)cc1	x	n	n	60
Cc1cccc(NC(=O)Cn2c(O)c(N=NC(=O)c3ccncc3)c3ccccc32)c1	84	n	n	n
Nc1ccc(-c2nc3ccc(C(=O)O)cc3s2)cc1	92	n	x	x
O=C(NC12CC3CC(CC(C3)C1)C2)c1ccccc1O	77	n	n	n
O=c1oc(CCCO)cc2ccc(Br)cc12	x	n	n	n
COc1cc(S(=O)(=O)NCCN2CCOCC2)c(OC)cc1Cl	78	n	n	n
CC(=O)OC1COC(OC2C(O)C(C)OC(OC3C(OC4CCC5(C)C(CCC6(C)C5CC=C5C7CC(C)(C)CCC7(C(=O)O)CCC56C)C4(C)CO)OCC(O)C3O)C2O)C(O)C1OC(C)=O (stereo not drawn)	92	n	n	n
CCCCn1c(=O)[nH]c(=O)c2c1nc(-c1ccccc1OC(F)F)n2C	x	n	n	n
O=C(CCn1c(=O)[nH]c2ccccc2c1=O)N1CCN(c2cccc(C(F)(F)F)c2)CC1	n	n	n	n
S=C(Nc1cc(Cl)ccc1Oc1ccccc1)N1CCN(c2ccccn2)CC1	x	n	x	x
Cc1cc(F)ccc1S(=O)(=O)N1CCCOC1CNC(=O)C(=O)NCc1ccc2c(c1)OCO2 (stereo not drawn)	x	n	n	n
COc1ccc(CC(=O)OCC(=O)NC2CCCC(C)C2C)cc1OC (stereo not drawn)	x	n	n	n
CC1=NNC(=O)/C1=C\c1cn(-c2ccccc2)nc1-c1ccc(Cl)cc1	107.9	41.4	n	n
COc1ccc(-c2cc(C(=O)Nc3c(Cl)cc(Cl)cc3Cl)c3ccccc3n2)cc1OC	79	n	n	n
O=C(CSCc1ccccc1)N1CCN(c2cccc(C(F)(F)F)c2)CC1	85	n	n	n
N#C/C(=C/c1ccc(CNC(=O)C(=O)Nc2cc(Cl)cc(Cl)c2)o1)C(=O)NCc1cccnc1	82	n	n	n
COc1ccc(-c2cn[nH]c2-c2ccc(OCc3ccc([N+](=O)[O-])cc3)cc2O)cc1	91	u	n	n
COc1ccc(C(=O)N[C@H]2CCCCNC2=O)cc1OC1CCN(C(C)C)CC1	x	n	n	n
Cc1ccc(S(=O)(=O)N(C)C)cc1NC(=O)c1ccc2ccccc2n1	n	n	n	n
COc1ccc(Cl)cc1NC(=O)CSc1nnc(COc2ccccc2)n1N	n	n	n	n
O=C1C2C3C=CC(CC3)C2C(=O)N1/N=C/c1c(O)ccc2ccccc12 (stereo not drawn)	72	n	n	n
SMILES	CHOP inhibitor	Bfl-1 A1 inh	UPR CHOP act	XBP1 UPR activ
CCOC(=O)c1c(C)oc2c1c(CN1CCN(CCO)CC1)c(O)c1ccccc12	n	x	x	x
O=C(CN(CC1CCCO1)C(=O)CNS(=O)(=O)c1ccc(Cl)cc1)NC1CCCC1 (stereo not drawn)	x	n	n	n
O=C(c1ccccc1Nc1ccc(SC(F)F)cc1)N1CCCCCC1	86	n	n	n
c1ccc(OCc2nc(-c3ccncc3)no2)cc1	n	n	n	n
CCN(CC)S(=O)(=O)c1ccc(NC(=O)CNC2CCCCC2)cc1	x	n	n	n
O=[N+]([O-])c1ccc(Oc2ccc(S(=O)(=O)Nc3ccccc3)cc2)cc1	71	n	n	n
CCOC(=O)c1nc2sc(C)c(C)c2c(=O)[nH]1	n	n	n	n
CCN(CC)c1ccc(NC(=O)c2c(C)noc2C)cc1	x	n	n	n
O=C(Cc1ccc(Cl)cc1)Nc1ccccc1Sc1ccccc1	75	n	n	n
FC(F)(F)c1cc(Sc2ccccc2)nc(-c2ccccn2)n1	71	n	n	n
CCC(C)Oc1cccc(C(=O)Nc2ccccc2N2CCOCC2)c1 (stereo not drawn)	75	n	n	n
NS(=O)(=O)c1cccc(NC(=O)CC(NC(=O)c2ccccc2Cl)c2ccccc2)c1 (stereo not drawn)	x	n	n	n
Oc1ccc(-c2csc(Nc3ncccn3)n2)c(O)c1	94	n	n	n
O=C(NCCN1CCN(c2ccccc2F)CC1)c1cccn2c(=O)c3ccccc3nc12	76	n	n	n
O=C(CCNC(=O)c1ccccc1Cl)Nc1ccc(S(=O)(=O)Nc2nccs2)cc1	x	n	n	n
CC1=C(OC(=O)c2ccccc2)C(C)(C)C(c2ccc(Br)cc2)OC1=O (stereo not drawn)	91.5	n	n	n
CCc1ccc2c(c1)C1(NN=C(c3ccc(C)cc3)S1)C(=O)N2 (stereo not drawn)	88	n	n	n
O=c1[nH]c(CSc2ncnc3sccc23)nc2cc(C(F)(F)F)ccc12	89	n	n	n
COc1ccc2c(c1)Cc1sc(NC(=O)c3cccs3)nc1-2	74	n	n	n
O=C(C[C@H]1C[C@H](C(=O)N2CCCCC2)[C@@]2(CCc3ccccc3)c3[nH]c4ccc(Cl)cc4c3CCN2C1=O)NCCc1ccccn1	x	x	n	n
CCOc1ccc(-c2csc(NNC3=NCCCCC3)n2)cc1	75.0	n	n	n
CC(C(=O)O)c1ccc(C(=O)c2ccccc2)s1 (stereo not drawn)	x	n	n	n
NC(=O)c1ccc(C(F)(F)F)n(Cc2ccccc2Cl)c1=O	92	n	n	n
Cc1c(NC(=O)/C(C#N)=C/c2ccc(-c3ccc(Cl)cc3)o2)c(=O)n(-c2ccccc2)n1C	n	n	n	n
CN(C(=O)COC(=O)C1CCN(S(=O)(=O)c2ccc3c(c2)OCCO3)CC1)C1CCCCC1	x	n	n	n
SMILES	CHOP inhibitor	Bfl-1 A1 inh	UPR CHOP act	XBP1 UPR activ
Cc1nn(CCCC(=O)NCCc2ccc(Cl)cc2)c(=O)c2nn(-c3ccccc3)c(C)c12	x	n	n	n
FC(F)(F)c1cc(Nc2ccccc2)nc(-c2ccccn2)n1	x	n	n	n
NC(=O)C1CCCN(Cc2c(C(=O)N3CCc4ccccc4C3)nc3ccc(Cl)cn23)C1 (stereo not drawn)	x	n	n	n
Cc1oc(-c2ccc(Cl)cc2)nc1CN1CCC(C(=O)N2CCN(Cc3ccccc3)CC2)CC1	n	n	n	n
COCC(=O)Nc1ccc2c(c1)OCC(=O)N2Cc1ccc(C)cc1	x	n	n	n
O=C(CCCCn1c(=O)[nH]c2ccccc2c1=O)N1CCN(c2cccc(C(F)(F)F)c2)CC1	88	n	n	n
O=S1(=O)c2ccccc2N=NN1Cc1cc(Cl)cc(Cl)c1	92	n	n	n
COc1ccc(N(C)S(=O)(=O)c2cccc(C(=O)NCc3ccc(C)cc3)c2)cc1	x	n	n	n
CCOc1ccc(CCNC(=O)COC(=O)c2cc(OC)cc(OC)c2)cc1OCC	n	n	n	n
Cc1ccc(N2CCN(C(=O)c3ccccc3F)CC2)c(C)c1	93	n	n	n
O=C(O)c1ccccc1Cc1nc2cc(Cl)ccc2c(=O)[nH]1	n	n	n	n
CCOC(=O)C1(Cc2ccccc2)CCCN(Cc2ccc(OCC)c(CO)c2)C1 (stereo not drawn)	n	n	n	n
CCOC(=O)C1(CC)CC(CSc2nc3ccccc3[nH]2)OC1=O (stereo not drawn)	n	n	n	n
CCOc1ccc2nc(NCCNC(=O)C(C)C)c(C)cc2c1	71	n	n	n

Screens deposited in PubChem BioAssay by several laboratories.
